Experimental data published in ChEMBL document CHEMBL1150123, “Constituents of the twigs of Hernandia ovigera that inhibit the transformation of JB6 murine epidermal cells” (J Nat Prod, 2002).
In brackets after ≈: the same amount, converted by molar mass.

Legend:
[1] = Inhibition of 12-O-tetradecanoylphorbol 13-acetate-induced transformation of mouse JB6 cells after 14 days by soft agar assay; assay type: functional, cell-based
[2] = Ratio of IC50 for mouse JB6 cells to IC50 for inhibition of 12-O-tetradecanoylphorbol 13-acetate-induced transformation of mouse JB6 cells
Summary of the method: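 Ratio of two IC50s. The first is trypan blue cytotoxicity: JB6 cells, 24 h preincubation, 3-day exposure. The second is soft-agar transformation: TPA-sensitive P+ JB6 cells in 0.5% agar with TPA plus compound, triplicate wells, 14 days at 37 °C. Colonies of ≥15 cells were counted in three 0.25 cm² areas. Frequency is relative to TPA and 0.1% DMSO controls.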

[3] = Cytotoxicity against mouse JB6 cells after 3 days by trypan blue staining; assay type: cell-based; conditions: JB6, 72 h
Summary of the method: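 JB6 cells at 1×10^4 cells/mL were preincubated 24 h, then exposed to a range of test-compound concentrations for 3 days. Trypsinized cells were mixed with 0.4% trypan blue, and percent viability was scored microscopically.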

Structure (SMILES) | IC50 [1] [mg/L] | Ratio IC50 [2] | IC50 [3] [mg/L]
COc1ccc([C@@H]2OC[C@@H]3[C@H]2CO[C@@H]3c2cc(OC)c(OC)c(OC)c2)cc1OC | > 4 | – | –
COc1cc([C@@H]2c3c(cc4c(c3OC)OCO4)[C@H](OC(C)=O)[C@H]3COC(=O)[C@@H]23)cc(OC)c1OC | > 4 | – | –
COc1cc([C@@H]2c3cc4c(cc3[C@H](OC(C)=O)[C@H]3COC(=O)[C@@H]23)OCO4)cc(OC)c1OC | 0.15 (≈ 0.329 µM) | 10 | 1.2 (≈ 2.63 µM)
COc1cc(C[C@H]2C(=O)OC[C@@H]2Cc2cc(OC)c3c(c2)OCO3)cc(OC)c1OC | > 4 | – | –
COc1cc([C@H]2OC[C@H]3[C@@H]2CO[C@@H]3c2cc(OC)c(OC)c(OC)c2)cc(OC)c1OC | > 4 | – | –
COc1cc(C[C@H]2C(=O)OC[C@@H]2Cc2ccc3c(c2)OCO3)cc(OC)c1OC | > 4 | – | –
COc1cc2c(cc1OC)C(=O)N(C)CC2 | > 4 | – | –
COc1cc([C@@H]2OC[C@@H]3C(=O)OC[C@@H]32)cc(OC)c1OC [CARUILIGNAN C] | > 4 | – | –
COc1cc([C@@H]2OC[C@H]3[C@@H]2CO[C@H]3c2cc(OC)c3c(c2)OCO3)cc(OC)c1OC [DIASESARTEMIN] | > 4 | – | –
COc1cc([C@H]2OC[C@H]3[C@@H]2CO[C@H]3c2cc(OC)c(OC)c(OC)c2)cc(OC)c1OC [EPIYANGAMBIN] | 0.4 (≈ 0.896 µM) | 10 | 5.7 (≈ 12.8 µM)
